For assay [1], the target named is T1, Human immunodeficiency virus type 1 integrase (Human immunodeficiency virus 1, UniProt Q7ZJM1). Kind of assay: Inhibitory concentration against 3'processing of HIV-1 Integrase.
Assay [2] concerns HeLa. Briefly: Ratio of cytotoxicity for HeLa H1-JC.37 cells (IC50) to antiviral activity against HIV-1 (EC50). The format is functional, Homo sapiens. Summed up:
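Ratio of cytotoxic IC50 to antiviral EC50 in HeLa H1-JC.37 cells (HeLa CD4 expressing CCR5). EC50 came from an HIV-1 focal infectivity assay: mAb 22-6 (1/800) immunostaining, foci counted at 30× to 100×, best-fit linear portion of % no-drug control foci versus concentration, at least three experiments. IC50 came from an MTS proliferation assay, same fitting, at least two experiments.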

The test system of assay [3] is HeLa. Briefly: Antiviral activity against human immuno deficiency virus type 1 in HeLa H1-JC.37 cells. The format is functional, cell-based. Summed up:
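HIV-1 focal infectivity assay in HeLa H1-JC.37 indicator cells (HeLa CD4 expressing human CCR5, naturally CXCR4). Foci immunostained with monoclonal antibody 22-6 at 1/800 and counted under a dissecting microscope at 30× to 100×. Plotted as percentage of no-drug control foci against inhibitor concentration; EC50 from best-fit line of linear portion; at least three separate experiments.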

In assay [4] the test system is HeLa. Kind of assay: Cytotoxicity for HeLa H1-JC.37 cells using MTS assay. The format is functional, cell-based. The note with it: Homo sapiens. Summed up: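 HeLa H1-JC.37 cell proliferation measured by MTS assay under manufacturer's recommended conditions. Data plotted as percentage of no-drug control against inhibitor concentration; IC50 for 50% inhibition of proliferation taken from best-fit line of linear portion of plot; at least two separate experiments.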
A general note: Formazan colour is commonly taken as a measure of viable cells.

Assay [5] addresses T1, Human immunodeficiency virus type 1 integrase. Briefly: Inhibitory concentration against integration of HIV-1 Integrase.

T1 sequence (Q7ZJM1 whole entry): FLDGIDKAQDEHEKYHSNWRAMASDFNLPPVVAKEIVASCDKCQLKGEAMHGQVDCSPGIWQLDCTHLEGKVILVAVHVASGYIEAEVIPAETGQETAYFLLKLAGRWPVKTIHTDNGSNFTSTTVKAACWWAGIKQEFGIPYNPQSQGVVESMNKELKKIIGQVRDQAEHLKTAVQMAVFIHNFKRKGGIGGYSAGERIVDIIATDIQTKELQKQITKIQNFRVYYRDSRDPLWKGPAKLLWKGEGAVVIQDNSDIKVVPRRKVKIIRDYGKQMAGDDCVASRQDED

One may read the IC50 as the concentration that gives 50% inhibition. Usually EC50 stands for the concentration needed to bring the measured effect to its halfway point. A low value points to higher potency in that assay. Consider `COc1cc(/C=C/S(=O)(=O)CS(=O)(=O)/C=C/c2cc(O)c(O)c(OC)c2)cc(O)c1O`, for which the half-inhibitory concentration (IC50) was 50 µM in assay [1], 29 µM with HeLa [4] and 50 µM in assay [5]. The Selectivity index with HeLa [2] is 22. Also, it took 1.3 µM to reach a half-maximal effect in the assay on HeLa [3] (EC50).

On to `O=S(=O)(/C=C/c1cc(O)c(O)c(O)c1)CS(=O)(=O)/C=C/c1cc(O)c(O)c(O)c1`, for which the IC50 in assay [1] stood at 1.8 µM; in the assay with HeLa [4], 169 µM; in assay [5], 0.9 µM. In addition, the Selectivity index in the assay with HeLa [2] was 563. Besides, a half-maximal response in the assay with HeLa [3] (EC50) required 0.3 µM.

With `O=S(=O)(/C=C/c1ccc(O)c(O)c1)CS(=O)(=O)/C=C/c1ccc(O)c(O)c1`, the 50% inhibitory concentration (IC50) in assay [1] was determined as 4 µM; in the assay with HeLa [4], 187 µM; in assay [5] it was 5 µM. Moreover, the Selectivity index with HeLa [2] was found to be 78. In addition, the half-maximal effective concentration (EC50) in the assay with HeLa [3] was found to be 2.4 µM.

Take `COc1cc(/C=C/S(=O)(=O)CS(=O)(=O)/C=C/c2ccccc2)cc(O)c1O`: the IC50 in assay [1] is 80 µM; in the assay on HeLa [4] it was 19 µM; in assay [5], 80 µM. Besides, in the assay with HeLa [2], the Selectivity index worked out at 4.3. This molecule also yielded an EC50 with HeLa [3] of 4.5 µM.

Take `COc1cc(/C=C/S(=O)(=O)CS(=O)(=O)/C=C/c2ccc(C(C)=O)c(OC)c2)ccc1C(C)=O`: the IC50 in assay [1] and in assay [5] was over 1000 µM in each case.

In the case of `O=C(O)C(=O)CC(=O)c1cc(OCc2ccccc2)cc(OCc2ccccc2)c1`, the 50% inhibitory concentration (IC50) in assay [1] is over 1000 µM. Moreover, the concentration for a half-maximal effect (EC50) in the assay with HeLa [3] turned out to be 0.78 µM.

Consider `O=S(=O)(/C=C/c1ccc(OCc2ccccc2)c(OCc2ccccc2)c1)CS(=O)(=O)/C=C/c1ccc(OCc2ccccc2)c(OCc2ccccc2)c1`, for which the IC50 in assay [1] and in assay [5] was 700 µM throughout.
